Compound activity from PubChem BioAssay.
ASAP1 inh: inhibitors of human ASAP1 ArfGAP activity | Q9ULH1 | ASAP1-stimulated ARF1 GTP hydrolysis, GDP FP detection | inhibition, % at 16.5 µM | 360,000 tested, 0.19% active | AID 624377; in the data active = inhibition above about 25%;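 note: 0% = vehicle with enzyme and substrate and 100% = no enzyme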
Target sequence (Q9ULH1 325-724 limits assumed): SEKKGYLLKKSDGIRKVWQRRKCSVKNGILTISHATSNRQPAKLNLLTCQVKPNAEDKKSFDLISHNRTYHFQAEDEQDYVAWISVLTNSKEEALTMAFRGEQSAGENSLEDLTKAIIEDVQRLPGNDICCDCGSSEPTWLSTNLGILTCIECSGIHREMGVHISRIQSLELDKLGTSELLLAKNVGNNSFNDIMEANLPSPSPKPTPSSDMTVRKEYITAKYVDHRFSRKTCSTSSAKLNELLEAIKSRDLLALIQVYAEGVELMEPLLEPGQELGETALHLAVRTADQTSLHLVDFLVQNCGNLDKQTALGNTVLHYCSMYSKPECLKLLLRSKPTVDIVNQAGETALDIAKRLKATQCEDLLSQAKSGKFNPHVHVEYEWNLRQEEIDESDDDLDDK
SMARCA2 activ: SMARCA2 function activation, primary screen; MG213 cells, MMTV-luciferase reporter, dexamethasone, overnight; 370,000 tested, 1% active; AID 652017; activation, % at 9.1 µM; in the data active = activation above about 7.8%;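 note: 0% = vehicle wells and 100% = reference activator wells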
esBAF inh: inhibitors of esBAF chromatin remodeling in mouse ES cells | AID 602393 | reporter increase, % at 12.5 µM | 350,000 tested, 2% active | Bmi1-luciferase knock-in reporter, 24 h; 100% = twice the neutral-well signal; in the data active = activation above about 40%;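 note: 0% = median of the plate's neutral control wells and 100% = double that signal; a rise in the Bmi1 reporter signal indicates esBAF inhibition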
ARFGAP1 inh: inhibitors of rat ARFGAP1. Q62848. Arfgap1-stimulated ARF1 GTP hydrolysis, GDP FP detection. inhibition, % at 16.5 µM. 360,000 tested, 0.26% active. AID 651572;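 active = inhibition above a per-plate limit, mean inhibition of low control wells plus 3 SD, cut at about 25% in these data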;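 note: 0% = DMSO wells with enzyme and 100% = wells lacking Arfgap1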
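Repeats: one replicate per compound; assay system: rat Arfgap1 catalytic domain, aa 1-136; times: enzyme reaction 120 min at 25 °C after 20 min preincubation; detection: FP of antibody-bound GDP Alexa 633 tracer, ex 620/em 688 nm; benchmarks: high control wells lacking Arfgap1, low control full reaction with DMSO; reagent: human ARF1(Δ1-17)-GTP substrate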
An asterisk follows results filed as active; x = not tested or not shown. An excerpt weighted towards active compounds, which were near 2.6% of everything screened.

SMILES	ASAP1 inh	SMARCA2 activ	esBAF inh	ARFGAP1 inh
CN1C(=O)c2cc(NC(=O)C3CCOCC3)ccc2OC[C@H]2O[C@@H](CC(=O)NC3CCCC3)CC[C@@H]21	x	x	4	x
Cc1ccc(-c2cc(C(=O)N3CCN(c4ccccc4O)CC3)c3ccccc3n2)cc1	7	1	55*	-7
Cc1ccccc1/C(N)=N/OC(=O)c1ccc(F)cc1	-5	2	48*	-9
C[C@H](CO)N1C[C@H](C)[C@@H](CN(C)C(=O)CCC(F)(F)F)OCCCC[C@H](C)Oc2ccc(NS(C)(=O)=O)cc2C1=O	x	x	-5	x
Cc1ccc(-c2nc3ccc(Cl)cn3c2CC2CCCCC2)cc1	3	3	-19	-7
COc1ccccc1CNC(=O)C[C@H]1CC[C@H]2[C@@H](COC[C@H](O)CN2C(=O)Nc2ccc(Cl)cc2)O1	x	x	34	x
Cc1ccc(S(=O)(=O)N(C)C[C@H]2OCCCC[C@@H](C)Oc3ccc(NS(=O)(=O)c4c(C)noc4C)cc3C(=O)N([C@@H](C)CO)C[C@@H]2C)cc1	x	x	2	x
CC(C)C(=O)Nc1cccc(-c2nc3ccccc3o2)c1	1	-1	41*	-12
Cc1cc(C)cc(C(=O)O/N=C(\N)c2ccc(Br)cc2)c1	7	-3	10	6
CC(C)CC(=O)Nc1ccc2oc(-c3ccncc3)nc2c1	13	5	67*	7
CCCCNC(=O)c1ccc2c(OCC)n(CCCC)nc2c1	2	1	-6	4
Cn1cccc1C(=O)NCCc1ccc(Cl)cc1	1	4	57*	7
COc1ccc(Br)cc1/C=C/c1ccc2cccc(O)c2n1	11	2	7	15
Cc1ccc(S(=O)(=O)N(C)C[C@@H]2Oc3ccc(NC(=O)Cc4cn(C)c5ccccc45)cc3C(=O)N([C@H](C)CO)C[C@H]2C)cc1	x	x	-2	x
CC(C)(C)Cc1nnc(NC(=O)c2ccc3c(c2)OCO3)s1	11	0	46*	-4
Cc1nc(SCc2nc3ccc(Br)cc3[nH]2)c2oc3ccccc3c2n1	5	0	-4	3
Cc1noc(C)c1S(=O)(=O)Nc1ccc2c(c1)C(=O)N([C@@H](C)CO)C[C@@H](C)[C@@H](CN(C)C(=O)c1ccccc1)OCCCC[C@@H](C)O2	x	x	0	x
CC(C)OCCCn1c(-c2ccco2)nc2nc3ccccc3nc21	5	7.9*	-7	5
O=C(Nc1ccc2c(c1)OC1(CCCC1)O2)C1CC1	5	-1	42*	9
CCc1ccc(NC(=O)Nc2ccc3c(c2)CCC3)cc1	6	4	53*	7
Cc1ccc(/C=C/C(=O)NCc2cccs2)c(C)c1	3	3	x	11
CCN(C(=O)C1=COCCO1)c1nc2c(C)cccc2s1	-1	3	48*	7
Fc1cccc(Cl)c1CN1CCN(c2nc3ccccc3s2)CC1	-7	5	70*	-13
COc1ccc(/C(C)=N/NC(=O)c2ccccc2OCc2ccccc2)c(OC)c1	-6	5	50*	-6
Cc1cc(C(=O)COC(=O)Cc2c(F)cccc2Cl)c(C)n1C	-8	5	78*	0
SMILES	ASAP1 inh	SMARCA2 activ	esBAF inh	ARFGAP1 inh
N#CCc1ccc(NC(=O)Nc2cccc3ccccc23)cc1	x	x	49*	x
Cc1ccc(CNC(=O)Nc2ccccc2)c(C)c1	-5	2	71*	3
O=C(c1cccc(-c2nnc(-c3ccccc3)o2)c1)N1CCCCC1	-4	4	72*	1
CO[C@H]1CN(C)C(=O)c2cc(NS(C)(=O)=O)ccc2OC[C@@H](C)N(C(=O)NC(C)C)C[C@H]1C	x	x	-1	x
Cc1nc2c(ccc3nc(NC(=O)C4CC4)sc32)s1	0	0	68*	4
O=C(NC12CC3CC(CC(C3)C1)C2)c1ccc(-c2ccccc2Cl)o1	-10	1	45*	0
CCOC(=O)c1ccc(-n2c(CN3CCOCC3)nc3ccc([N+](=O)[O-])cc3c2=O)cc1	6	1	-1	-1
Cc1cc(N2CCN(C)CC2)nc2ccc(NC(=S)NCCN3CCc4ccccc4C3)cc12	0	7.9*	-10	-3
C[C@H](CO)N1C[C@H](C)[C@H](CN(C)CC2CCCCC2)Oc2ccc(NC(=O)Cc3cn(C)c4ccccc34)cc2C1=O	x	x	4	x
COc1ccccc1C(=O)Nc1nc2cc3c(cc2s1)OCO3	3	4	57*	4
COC(=O)c1ccc(NC(=O)Nc2ccc(F)cc2)cc1	3	2	60*	17
COc1ccc(C(=O)N2CCN(c3ccc(F)cc3)CC2)cc1S(=O)(=O)NC1CC1	18	4	50*	-14
